High-throughput results: PubChem, several laboratories
This is a sample that favours compounds with a hit; in the whole collection about 4.9% have one here.
NPY-Y2 antag: blocks the human neuropeptide Y Y2 receptor; actives 0.99% (n = 140,000); inhibition, % at 2.7 µM; NPY-Y2 expressing cells, antagonist mode; in the data active = inhibition above about 17%;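 also: 0% = vehicle with agonist challenge and 100% = reference antagonist with challenge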
Target sequence (P49146 whole entry, looked up): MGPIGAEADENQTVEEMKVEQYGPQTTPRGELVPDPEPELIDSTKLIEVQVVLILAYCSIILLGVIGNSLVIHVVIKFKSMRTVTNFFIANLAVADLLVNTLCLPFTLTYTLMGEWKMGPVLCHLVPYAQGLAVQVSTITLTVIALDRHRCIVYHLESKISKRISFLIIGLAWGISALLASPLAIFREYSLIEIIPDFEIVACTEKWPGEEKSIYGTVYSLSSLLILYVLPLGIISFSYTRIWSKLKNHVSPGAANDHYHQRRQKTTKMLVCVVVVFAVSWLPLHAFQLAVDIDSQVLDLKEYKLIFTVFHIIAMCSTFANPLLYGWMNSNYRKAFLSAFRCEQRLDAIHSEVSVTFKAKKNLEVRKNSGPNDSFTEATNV
WT yeast gro inh: growth inhibition of WT yeast, mitochondrial fusion screen; mitochondrial fusion phenotypic screen, WT strain; inhibition, % at 10 µM; actives 2.1% (n = 190,000); AID 1362; in the data active = inhibition above about 58%; tested in S. cerevisiae
NPY-Y2 PAM-ag: potentiates or activates human NPY-Y2 receptor. cells expressing NPY-Y2, potentiator/agonist read-out. activation, % at 3.6 µM. actives 0.45% (n = 220,000). AID 1359; in the data active = activation above about 27%;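 also: cells stimulated with NPY near EC25 plus isoproterenol at EC100; 0% = vehicle plus submaximal agonist and 100% = vehicle plus saturating agonist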
NPY-Y1 antag: blocks the human neuropeptide Y Y1 receptor; HEK293-CNG Y1 cells, membrane potential fluorescence; NPY at EC95, then isoproterenol; AID 1040; P25929; inhibition, % at 3.6 µM; actives 1% (n = 200,000);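 active = inhibition above the campaign mean inhibition of all tested compounds plus 3 SD, cut at about 20% in these data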;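 also: 0% = DMSO wells given NPY plus isoproterenol and 100% = isoproterenol alone without NPY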
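Material: HEK293 cells co-expressing NPY Y1 receptor and cyclic-nucleotide gated channel. Timing: compound incubation 1 h at room temperature, readout 45 min post-stimulation. Signal: fluorescence, membrane potential probe.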
NPY-Y1 PAM-ag: human NPY-Y1 potentiation or agonism, primary screen; P25929; NPY-Y1 expressing cells, potentiator/agonist activation; activation, % at 3.6 µM; actives 0.37% (n = 220,000); AID 1304; in the data active = activation above about 33%, passing the limit was not always enough;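 also: cells stimulated with NPY at EC10 then isoproterenol at EC100; 0% = low agonist plus stimulus and 100% = saturating agonist plus stimulus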
RAM inhibit: blocks the yeast RAM network | S. cerevisiae dse1pr::URA3 reporter, 5-FOA growth OD615, 2 d; analog-sensitive cbk1-as2 kinase mutant strain | inhibition, % at 50 µM | actives 1.8% (n = 190,000);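 active = inhibition above a set limit, 3 SD over mean compound inhibition, cut at about 8.4% in these data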;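 also: 0% = DMSO-only wells with no growth and 100% = 10 µM 1-NA-PP1 full growth; inhibition rescues growth on 5-FOA so higher OD means more RAM inhibition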
Numbers without * were called inactive; x = not tested or not shown.

SMILES	NPY-Y2 antag	WT yeast gro inh	NPY-Y2 PAM-ag	NPY-Y1 antag	NPY-Y1 PAM-ag	RAM inhibit
COc1cccc(/C=C/C(=O)OCC(=O)Nc2ccc(S(=O)(=O)N3CCCC3)cc2)c1	9	3	-13	9	-35	9.8*
Cc1ccc(-c2[nH]nc3c2C(C)C(C#N)=C(N)O3)cc1 (configuration not stated)	0	16	6	-1	-8	1
Cc1ccccc1COC(=O)c1nn(-c2ccccc2)nc1N	x	62*	-26	19	-32	9.4*
O=C(NC1CCCCC1)C(c1ccc(F)cc1)N(Cc1cccs1)C(=O)CN1C(=O)c2ccccc2S1(=O)=O (configuration not stated)	3	-3	1	2	-6	4
COc1cccc(-c2nc(C(N)=O)c3[nH]c(=O)n(-c4cccc(Cl)c4)c3n2)c1OC	1	8	12	6	7	11*
Cc1ccc(C(=O)Nc2cccc([N+](=O)[O-])c2)cc1S(=O)(=O)Nc1ccc(NC(=O)c2ccccc2)cc1	-3	-11	3	1	9	6
O=[N+]([O-])c1ccc(F)c(N=Cc2ccc(Br)s2)c1	2	6	8	-4	4	1
Cc1ccccc1/C(N)=N/OC(=O)N1c2ccccc2Sc2ccccc21	-1	83*	-3	-2	10	0
O=S1(=O)N=C(N/N=C/c2ccccn2)c2ccccc21	2	8	-6	-4	-4	1
CCOC(=O)c1cc(-c2ccccc2)sc1NC(=O)C(C)Sc1nnc(C)s1 (configuration not stated)	1	30	-23	10	-26	11*
COCCOC(=O)c1c(C)oc2ccc(NS(=O)(=O)c3ccccc3)cc12	5	22	-13	0	-3	3
Cc1ccc(CSc2nnc(C)c(=O)[nH]2)cc1	x	5	-19	17	3	3
COc1ccc(NC(=O)Nc2ccccc2F)c(C)c1	x	-1	12	0	1	2
CCCn1c(=N)n(CCOc2ccc(OC)cc2)c2ccccc21	16	-10	-14	16	-14	1
CC(C)(C)c1ccccc1NC(=O)Cn1cnc2cc([N+](=O)[O-])ccc2c1=O	x	-7	13	-2	14	4
Cc1cc(C)c(S(=O)(=O)/N=C2/C=C(SCC(=O)O)C(=O)c3ccccc32)cc1C	x	66*	-1	-2	-10	5
CN(C)c1ccc(-c2nn3c(-c4ccc(Cl)cc4)nnc3s2)cc1	4	15	2	5	3	2
O=C(O)CSC1=NC(=Nc2ccc(Cl)cc2)C2(CCCCC2)N1c1cccc(C(=O)O)c1	1	-3	6	-2	1	-1
Cc1ccc2nc(N(CCCN(C)C)C(=O)CCc3ccccc3)sc2c1	7	94*	2	9	-3	0
CC(C)CCn1c(N2CCN(c3cccc(Cl)c3)CC2)nc2c1c(=O)[nH]c(=O)n2C	7	62*	2	-2	6	-1
CC(C)c1ccc(NC(=O)C(c2ccc3c(c2)OCO3)N2CCN(C(=O)c3ccco3)CC2)cc1 (configuration not stated)	1	3	-4	-1	10	-1
CC(Cl)C(=O)NNc1cccc(Cl)n1 (configuration not stated)	1	58*	-6	0	11	1
COc1cc(NS(=O)(=O)c2ccc(NC(C)=O)cc2)nc(OC)n1	1	-12	-8	2	-22	2
COc1ccccc1/C=C/C(=O)OCC(=O)Nc1c(F)cccc1F	x	10	-8	0	-17	3
CCC(C)(C)c1ccc(OCCCC[n+]2ccc(C)cc2)c(C(C)(C)CC)c1	x	99*	-28	14	-62	-1
SMILES	NPY-Y2 antag	WT yeast gro inh	NPY-Y2 PAM-ag	NPY-Y1 antag	NPY-Y1 PAM-ag	RAM inhibit
CCC(C)NC(=O)c1ccccc1NC(=O)C1COc2ccccc2O1 (configuration not stated)	x	-6	-4	6	6	8.8*
CCCn1c(=N)n(CC(O)COc2cccc(C)c2)c2ccccc21 (configuration not stated)	42*	8	-33	26*	-25	-1
Clc1ccc(C(c2nnnn2C2CCCCC2)N(Cc2cccnc2)Cc2ccco2)cc1 (configuration not stated)	1	70*	11	3	-5	1
CC(C)CNC(=O)N1c2ccccc2Sc2ccccc21	x	x	9	x	25	x
O=C(CCSc1nc(-c2ccc3c(c2)OCO3)cc(C(F)(F)F)n1)NCc1ccccc1	1	24	2	7	-3	8
N#C/C(C(N)=O)=c1/ccc2c(c1)N1C3=C(CCCC3)CC3CCCCC31N=2 (configuration not stated)	-13	30	47*	-27	51*	8
COc1cccc(CNc2nc3ccccc3n2CCN2CCCCC2)c1OC	25*	4	0	42*	-17	1
C=CCNC(=O)C1CC(=O)N(c2ccc(OCC(=O)Nc3ccccc3)cc2)C1 (configuration not stated)	1	0	6	3	11	2
COC(=O)c1ccc2c(=O)[nH]c(CN3c4ccccc4CC3C)nc2c1 (configuration not stated)	11	-2	7	2	4	4
Cc1nn(-c2cc(C)c3ccccc3n2)c2c1C1C(C2)C1(C)C (configuration not stated)	3	63*	-8	9	-32	4
CCOC(=O)c1cc2sccc2n1CCCN1C(=O)c2ccccc2C1=O	9	32	-9	8	-30	9.0*
COc1ccc(/C(O)=C/C(=O)C(=O)NNC(=O)C(O)(c2ccccc2)c2ccccc2)cc1	3	-4	103*	-12	111*	0
CC(C)n1ncc(C(N)=O)c1N	2	-19	6	-2	9	1
CC1(NC(=O)CC[N+](C)(C)CCO)CS(=O)(=O)CC1S(=O)(=O)[O-] (configuration not stated)	1	-4	-6	8	-17	0
Cc1cc(NC(=O)c2ccc(COc3ccccc3Cl)o2)no1	x	-4	14	-4	14	5
CC1=[N+](CC(=O)NC(C)(C)C)CCc2ccccc21	1	-8	-11	-1	-7	3
COC(=O)C(Nc1ccccc1Cl)(c1cc(C)c(O)c(C)c1)C(F)(F)F (configuration not stated)	3	90*	-5	-2	12	3
CCOC(=O)c1ccc(N2C(=O)CC(N3CCN(C(=O)c4ccco4)CC3)C2=O)cc1 (configuration not stated)	1	-13	8	9	-18	1
COc1ccc(-c2nnc(COc3ccc4ccccc4c3)o2)cc1OC	17	33	-27	11	-51	9.7*
O=C(c1ccc2[nH]c3c(c2c1)CCCC3)N1CCN(c2ccc(F)cc2)CC1	4	74*	6	3	9	3
N/C(=N\N=C\c1ccc2c(c1)OCO2)SC1CC(=O)N(c2ccc(C(=O)O)cc2)C1=O (configuration not stated)	x	-7	9	5	-2	8.6*
Cc1ccc(SCCNC(=S)Nc2ccc(C)cc2C)cc1	9	69*	-6	9	-27	7
COc1cc(-c2nc3ccc4ccccc4c3c3c2CCC3)cc(OC)c1O	3	98*	-1	8	-31	-1
Cc1c(NC(=O)COC(=O)/C=C/c2ccc(Cl)cc2)c(=O)n(-c2ccccc2)n1C	x	-7	14	-2	1	2
Cc1cccc(N2CCN(C(=O)COc3ccc4c(c3)CCC4)CC2)c1C	13	73*	-17	15	-12	4
CN(C)c1ccc(NC(=O)CSc2nc3ccccc3c(=O)n2C2CCCCC2)cc1	-5	9	-5	-10	16	1
COc1cc(-c2nc3ccc4ccccc4c3c3c2CCC3)ccc1O	3	79*	-8	-2	-4	3
